Screening data as filed in PubChem.
PGC1a acetyl inh = inhibitors of PGC1a acetylation signal, primary screen, cell-based, U2OS, AlphaScreen, inhibitor mode; AlphaScreen anti-acetyl-lysine; with virally co-expressed GCN5 acetyltransferase; hit rate 0.17% among 350,000; inhibition, % at 15.6 µM;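 active = every replicate shows inhibition of at least 40%; inconclusive = mean inhibition at least 40% but some replicate below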;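 note: 0% = neutral control wells and 100% = positive control wells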
S100A4 inh HTS = inhibitors of S100A4-myosin IIA peptide binding, primary screen, biochemical, fluorescence polarization, TAMRA-MyoIIA peptide; hit rate 0.14% among 360,000; inhibition, % at 10.7 µM; Protein S100-A4 (Homo sapiens), P26447;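 active = mean inhibition of at least 70% across replicates, with every replicate also reaching that level; inconclusive = mean inhibition reaches 70% but some replicates fall short; inactive = mean inhibition below 70%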
Target sequence (P26447 whole entry, looked up): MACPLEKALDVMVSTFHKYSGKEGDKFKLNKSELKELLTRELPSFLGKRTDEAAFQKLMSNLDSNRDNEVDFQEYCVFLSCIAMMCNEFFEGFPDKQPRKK
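Compound dosing: one dose per compound; test system: human S100A4 monomer with TAMRA-labelled myosin IIA peptide; probe or stimulus: TAMRA-labelled myosin IIA heavy-chain peptide probe, 5 nM; medium: HEPES buffer with Ca2+, pH 7.2; schedule: 5 min incubation before reading; benchmarks: neutral control DMSO, positive control TFP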
Statin myotox sup = suppressors of statin myotoxicity in C2C12 myotubes, primary screen, cell-based, single point, plate reader; rescue of ATP level, % at 7.49 µM; C2C12 myotubes + simvastatin, ATP luminescence, 48 h; scaled: DMSO 0, geranylgeraniol control 100; hit rate 0.78% among 330,000; AID 602340, 2012;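 active = mean ATP rescue above about 67%, or every replicate alone reaching that limit, limit read from the data, passing the limit was not always enough; inconclusive = no clear call, values can overlap the other calls; inactive = mean under the limit and some replicate under it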;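 note: myotubes were challenged with 10 µM simvastatin during compound exposure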
DENV2 CPE = inhibitors of DENV2 cytopathic effect, primary screen, cell-based, plate reader, single concentration | DENV2-infected cells, cytopathic effect rescue | CPE inhibition, % at 9.99 µM | hit rate 1.7% among 350,000 | AID 651640, 2012; in the data active = CPE inhibition above about 20%, passing the limit was not always enough; inconclusive = no clear call, values can overlap the other calls; tested in BHK-21 cells;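 note: 0% = median of neutral control wells and 100% = median of positive control wells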
SIRT5 inh = SIRT5 desuccinylase inhibitors, primary screen, biochemical, fluorescence imaging, single point, set 5. Purified SirT5, succinyl-peptide AMC, trypsin-coupled fluorescence. NAD-dependent protein deacylase sirtuin-5, mitochondrial (Homo sapiens), Q9NXA8. hit rate 1.1% among 330,000. inhibition, % at 15 µM. AID 652115, 2013; in the data active = inhibition above about 15%; inconclusive = no clear call, values can overlap the other calls
Target sequence (Q9NXA8 whole entry, looked up): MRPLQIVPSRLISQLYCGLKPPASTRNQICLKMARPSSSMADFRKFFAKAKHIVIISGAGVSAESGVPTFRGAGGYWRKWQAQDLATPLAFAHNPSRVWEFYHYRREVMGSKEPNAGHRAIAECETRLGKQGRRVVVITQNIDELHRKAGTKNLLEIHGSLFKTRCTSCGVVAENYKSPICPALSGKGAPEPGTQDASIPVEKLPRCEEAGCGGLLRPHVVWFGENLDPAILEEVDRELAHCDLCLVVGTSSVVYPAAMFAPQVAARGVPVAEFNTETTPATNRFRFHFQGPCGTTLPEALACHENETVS
Numbers without * were called inactive; ? = inconclusive; . = no result given; ! = a repeat was not active. Rows were chosen to be rich in hits. Some 2.9% of all compounds tested hit in one or more screens of this group.

SMILES	PGC1a acetyl inh	S100A4 inh HTS	Statin myotox sup	DENV2 CPE	SIRT5 inh
C[C@H](CO)N1C[C@H](C)[C@H](CN(C)Cc2ccc(C(F)(F)F)cc2)Oc2c(NS(=O)(=O)c3cn(C)cn3)cccc2C1=O	10.1	50.5	0.5	1.4	-1.8
COc1cc(C(=O)Oc2cccc(C)c2)cc(OC)c1OC	0.3	.	116.6*	.	.
CCOC(=O)[C@@H]1[C@H]2COc3cc(OC)ccc3[C@H]2N2C(=O)N(c3ccc(F)cc3)C(=O)[C@@]12C	12.9	-0.1	27.1	.	.
COc1ccccc1-c1ccc2n(c1=O)C[C@H]1[C@H](CO)[C@@H](C(=O)N3CCN(C)CC3)[C@@H]2N1CC1CC1	.	2.2	6.1	4.7	-2.8
CC(C)NC(=O)Nc1ccc2c(c1)CC(=O)N([C@@H](C)CO)C[C@@H](C)[C@H](CN(C)Cc1ccc(-c3ccccc3)cc1)O2	-4.0	9.2	14.9	29.7*	2.4
COCCOC(=O)N1C(=O)[C@@]2(c3ccccc31)[C@H](C(=O)N1CCN(c3ncccn3)CC1)[C@H]1C(=O)O[C@H](c3ccccc3)[C@H](c3ccccc3)N1[C@@H]2c1ccccc1OCCO	.	-5.6	.	5.6	15.6*
Nc1cc(S(=O)(=O)O)cc([N+](=O)[O-])c1O	3.1	8.8	.	3.9	30.1*
O=C(C[C@@H]1C=C[C@H](NC(=O)c2cccnc2)[C@@H](CO)O1)NCCN1CCCCC1	5.2	.	-7.2	.	.
N#Cc1ccccc1NC(=O)CSC1=Nc2ccccc2C2CC=NN12 (stereo unspecified)	.	1.0	5.8	.	-5.9
Nc1c(Cl)cc(C2=NCCn3nc4ccccc4c32)cc1Cl	.	-1.0	1.4	21.5*	.
O=C(Nc1ccc2oc(=O)ccc2c1)c1ccc(-c2cccc([N+](=O)[O-])c2)o1	3.4	-4.7	.	27.1*	-3.3
OCCNc1nc(N2CCCCC2)nc2ccccc12	66.6*	-0.7	-5.9	3.1	-13.0
COC(=O)c1cn(C(=O)c2ccccc2Cl)c2ccccc12	.	3.2	.	-0.1	26.0*
Cc1cc(OCc2cc(C(=O)NC(C)c3cnn(C)c3)no2)cc(C)c1Cl (stereo unspecified)	.	-2.5	-1.8	11.0	.
COCC#Cc1ccc2c(c1)O[C@@H](CN(C)C)[C@H](C)CN([C@@H](C)CO)S2(=O)=O	-2.4	5.7	0.4	-0.3	5.9
O=C(C1CCC1)N1CC(=O)N2[C@H](CO)[C@H](c3ccc(-c4ccccc4F)cc3)[C@H]2C1	1.4	-2.9	.	8.4	5.6
C[C@H]1CN([C@@H](C)CO)C(=O)c2cc(NC(=O)Nc3cccc4ccccc34)ccc2O[C@@H]1CN(C)Cc1ccc(-c2ccccc2)cc1	-14.8	-10.7	30.5	-8.3	6.7
CO[C@H]1CN(C)C(=O)c2ccc(NC(=O)NC(C)C)cc2OC[C@H](C)N(CCC(F)(F)F)C[C@@H]1C	-10.0	-10.2	-21.7	-4.6	6.9
COc1ccc2nc3n(c(=O)c2c1)-c1ccccc1C(=O)NC3Cc1ccccc1 (stereo unspecified)	.	3.3	.	89.3*	.
Cc1nc2ccccc2c(=O)n1-c1ccc(NS(=O)(=O)c2ccccc2)cc1	1.3	3.1	1.7	68.2*	2.9
C[C@@H]1CCCCO[C@H](CN(C)C(=O)Cc2ccccc2)[C@H](C)CN([C@H](C)CO)C(=O)c2cc(NS(=O)(=O)c3ccc(F)cc3)ccc2O1	-6.3	.	.	27.6*	.
Cc1cc2ccccc2n1CCNC(=O)Cc1cccc2ccccc12	.	73.2*	16.8	15.9	1.6
CCCC(=O)Nc1ccc2c(c1)C(=O)N(C)C[C@H](OC)[C@@H](C)CN(C(=O)C1CCCC1)[C@@H](C)CO2	-11.7	31.4	-7.8	-3.1	-1.8
CN1c2ccc(C3=CCCCC3)cc2[C@H]2[C@H](CCN2C(=O)NC2CCCCC2)[C@@H]1CO	-6.0	.	-27.4	-18.6	.
COc1ccc2c3c(n(C)c2c1)[C@H](CO)N(Cc1ccccc1Cl)CC31CCN(C(=O)CC2CC2)CC1	-8.0	6.1	.	30.8*	4.0
SMILES	PGC1a acetyl inh	S100A4 inh HTS	Statin myotox sup	DENV2 CPE	SIRT5 inh
CC(C)(C)C(=O)c1c(N)[nH]c(C(=O)c2ccccc2)c1-c1ccc(Br)cc1	.	-5.6	.	-2.0	20.1*
O=C(C[C@@H]1CC[C@H]2[C@@H](COC[C@H](O)CN2C(=O)Nc2cccc(F)c2)O1)NCc1ccccc1Cl	3.4	2.5	-11.5	-4.5	1.9
C[C@@H]1CCCCO[C@@H](CN(C)C(=O)Cc2ccccc2)[C@@H](C)CN([C@H](C)CO)C(=O)c2cc(NS(=O)(=O)c3cn(C)cn3)ccc2O1	-2.4	-21.4	-3.5	-1.4	-0.1
C[C@@H]1CCCCO[C@@H](CN(C)CC2CC2)[C@@H](C)CN([C@H](C)CO)C(=O)c2cc(NC(=O)Nc3ccc(C(F)(F)F)cc3)ccc2O1	-2.3	.	.	?	.
Nc1nc(-c2ccc(-c3ccccc3)cc2)cs1	-10.0	-1.3	-0.4	-2.2	-1.3
C/C=C/c1ccc2c(c1)O[C@@H](CN(C)C(=O)Nc1cc(F)ccc1F)[C@H](C)CN([C@H](C)CO)S2(=O)=O	-5.8	-11.4	-41.1	16.0	3.6
CC(=O)NCCCC[C@@H]1NC(=O)[C@@H]2C[C@H](C(=O)NCc3ccc(F)cc3)[C@H](c3ccc(O)cc3)N2C1=O	17.8	6.3	.	20.1*	-1.2
C[C@@H]1CN([C@@H](C)CO)C(=O)c2cc(NC(=O)CCN3CCOCC3)ccc2O[C@H]1CN(C)Cc1ccc(-c2ccccc2)cc1	-4.1	-18.7	-1.8	-1.0	6.1
COc1ccccc1C#Cc1cnc2c(c1)C(=O)N([C@H](C)CO)C[C@@H](C)[C@@H](CN(C)C(=O)CC1CC1)O2	2.3	?	.	-3.3	-5.5
Cc1ccc(S(=O)(=O)Nc2ccc3c(c2)C(=O)N([C@@H](C)CO)C[C@H](C)[C@H](CN(C)S(=O)(=O)c2ccccc2)OCCCC[C@H](C)O3)cc1	-6.3	-18.1	.	-1.6	9.5
CCCCNC(=O)N1CCN(Cc2ccc(F)cc2)CC1	.	7.4	.	-3.6	20.2*
C[C@@H]1CN([C@@H](C)CO)C(=O)c2cc(NS(=O)(=O)c3cn(C)cn3)ccc2O[C@H]1CN(C)Cc1ccc(C(=O)Nc2ccccc2N)cc1	-3.9	-7.2	45.1	-10.9	7.0
CCCC#Cc1cnc2c(c1)C(=O)N([C@@H](C)CO)C[C@H](C)[C@@H](CN(C)Cc1ccccc1F)O2	-22.1	.	25.3	.	.
COCCNC(=O)CCSc1nc(-c2ccc(OC)cc2)cc(C(F)(F)F)n1	-38.0	.	86.6*	.	.
C[C@@H]1CN([C@@H](C)CO)C(=O)c2cc(NS(=O)(=O)c3ccc(Cl)cc3)ccc2O[C@@H](C)CCCCO[C@@H]1CN(C)Cc1ccc(C(F)(F)F)cc1	-4.0	16.1	.	7.5	18.2*
CCCSC1=N/C(=C\c2ccc3c(c2)OCO3)C(=O)S1	0.9	.	.	.	.
COc1ccc(NC(=O)CN2CCCN(S(=O)(=O)c3ccc(F)cc3)CC2)c(OC)c1	12.6	-0.6	94.4*	-0.7	1.1
COc1ccc(S(=O)(=O)Nc2ccc3c(c2)C(=O)N([C@@H](C)CO)C[C@H](C)[C@H](CN(C)CC2CC2)O3)cc1	5.0	1.2	-10.4	0.5	27.4*!
